Columns and labels:
[1] = In vitro inhibition of UDP-[3H]-GlcNAc import into the lumen of the Golgi membranes from rabbit liver homogenate.; assay type: functional, tissue-based, Oryctolagus cuniculus
Outline: (§1)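 Golgi-enriched membranes from rabbit liver homogenate incubated with 1 μM UDP-[³H]GlcNAc plus a range of inhibitor concentrations. Import into the lumen was measured by filtration under initial-velocity conditions, after 90 s at 25 °C, where uptake is linear with time. IC50 and standard deviation were obtained by curve fitting. For UDP, assays included 2 mM EDTA.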

[2] = The compound was tested for extent of UDP-[3H]-GlcNAc accumulation into the lumen of the Golgi membranes.; assay type: functional, Oryctolagus cuniculus
Outline: (§2)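 Rabbit liver Golgi-enriched membranes were incubated as in the import assay with 1 μM UDP-[³H]GlcNAc and varied inhibitor concentrations. Uptake was allowed to reach equilibrium (20–30 min) before membrane-associated label was measured by filtration. 1 mM AMP-PNP was added to limit UDP-GlcNAc degradation. IC50 was derived by curve fitting; values are averages of at least three independent measurements.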

[3] = (§3) The compound was tested for inhibition of the rate of 1 uM UDP-[3H]-GlcNAc import into the lumen of the Golgi membranes.; assay type: functional, Oryctolagus cuniculus; outline: as §1
[4] = Inhibitory concentration at which there is accumulation of UDP-[3H]-GlcNAc in the lumen of the Golgi membranes.; assay type: functional, cell membranes, Oryctolagus cuniculus; outline: as §2
[5] = The compound was tested for extent of 1 uM UDP-[3H]-GlcNAc accumulation into the lumen of the Golgi membranes from rabbit liver homogenate; assay type: functional, tissue-based, Oryctolagus cuniculus; outline: as §2
[6] = species: Oryctolagus cuniculus; assay: as §3; assay type: functional

IC50 [1]	IC50 [2]	IC50 [4]	SMILES	further results
11 µM	–	–	O=c1ccn([C@@H]2O[C@H](COP(=O)(O)O)[C@@H](O)[C@H]2F)c(=O)[nH]1	–
> 100 µM	–	–	Nc1ccn([C@@H]2O[C@H](COP(=O)(O)O)[C@@H](O)[C@H]2O)c(=O)n1 (stereo in doubt; form 1)	–
3.5 µM	5 µM	–	CCc1cn(C2O[C@H](COP(=O)(O)O)[C@@H](O)[C@@H]2O)c(=O)[nH]c1=O (stereo partly specified)	–
> 200 µM	–	–	Cc1cn([C@@H]2O[C@H](COP(=O)(O)O)[C@@H](O)[C@@H]2F)c(=O)[nH]c1=O	–
8 µM	–	–	O=c1ccn([C@H]2C[C@H](O)[C@@H](COP(=O)(O)O)O2)c(=O)[nH]1 [DEOXYURIDINE MONOPHOSPHATE]	–
10 µM	–	11 µM	Cc1cn([C@H]2C[C@H](O)[C@@H](COP(=O)(O)O)O2)c(=O)[nH]c1=O [THYMIDINE MONOPHOSPHATE]	IC50 [5]: 11 µM
10 µM	–	–	Nc1ccn([C@@H]2O[C@H](COP(=O)(O)O)[C@@H](O)[C@H]2O)c(=O)n1 (stereo in doubt; form 2)	–
8 µM	4 µM	4 µM	O=c1ccn(C2O[C@H](COP(=O)(O)O)[C@@H](O)[C@@H]2O)c(=O)[nH]1 (stereo partly specified)	–

The next lines start with the compound.

SMILES	IC50 [1]	IC50 [2]	IC50 [4]	further results
CC#Cc1cn([C@H]2C[C@H](O)[C@@H](COP(=O)(O)O)O2)c(=O)[nH]c1=O	> 40 µM	> 40 µM	–	–
O=c1[nH]c(=O)n(C2CSC(COP(=O)(O)O)O2)cc1F (stereo unspecified)	18 µM	35 µM	–	–
N[C@H]1[C@@H](OP(=O)(O)OP(=O)(O)OC[C@H]2O[C@@H](n3ccc(=O)[nH]c3=O)[C@H](O)[C@@H]2O)O[C@H](CO)[C@H](O)[C@@H]1O [URACIL DIPHOSPHATE GALACTOSAMINE]	–	–	–	IC50 [3]: 40 µM
Cc1cn([C@H]2CC[C@@H](COP(=O)(O)O)O2)c(=O)[nH]c1=O	9 µM	–	–	–
Cc1cn([C@H]2CC[C@H](COP(=O)(O)O)O2)c(=O)[nH]c1=O	> 200 µM	–	–	–
Cc1cn(C2CC(F)C(COP(=O)(O)O)O2)c(=O)[nH]c1=O (stereo unspecified)	1.5 µM	–	–	–
O=c1[nH]c(=O)n(C2CC(F)C(COP(=O)(O)O)O2)cc1Cl (stereo unspecified)	9 µM	4 µM	–	–
Cc1cn(COCCOP(=O)(O)O)c(=O)[nH]c1=O	> 100 µM	> 100 µM	> 100 µM	–
Cc1cn([C@H]2C[C@H](N=[N+]=[N-])[C@@H](COP(=O)(O)O)O2)c(=O)[nH]c1=O (stereo in doubt; form 2) [AZIDOTHYMIDINE MONOPHOSPHATE]	85 µM	> 100 µM	> 100 µM	–
CC(=O)N[C@@H]1[C@H](OP(=O)(O)OP(=O)(O)OC[C@H]2O[C@@H](n3ccc(=O)[nH]c3=O)[C@H](O)[C@@H]2O)O[C@@H](CO)[C@H](O)[C@H]1O	–	–	4 µM	IC50 [3]: 7 µM; Km [6]: 2 µM
CCCc1cn([C@H]2C[C@H](O)[C@@H](COP(=O)(O)O)O2)c(=O)[nH]c1=O	–	–	–	IC50 [3]: 100 µM
CC(=O)N[C@H]1[C@H]([C@H](O)[C@H](O)CO)O[C@](OP(=O)(O)OC[C@H]2O[C@@H](n3ccc(N)nc3=O)[C@H](O)[C@@H]2O)(C(=O)O)C[C@@H]1O	> 50 µM	–	35 µM	–
O=c1[nH]c(=O)n([C@H]2C[C@H](O)[C@@H](COP(=O)(O)O)O2)cc1/C=C/Br	–	–	–	IC50 [3]: 5 µM
Cc1cn([C@H]2C[C@H](N=[N+]=[N-])[C@@H](COP(=O)(O)O)O2)c(=O)[nH]c1=O (stereo in doubt; form 1) [AZIDOTHYMIDINE MONOPHOSPHATE]	7 µM	5 µM	5 µM	–
N[C@H]1[C@@H](OP(=O)(O)OP(=O)(O)OC[C@H]2O[C@@H](n3ccc(=O)[nH]c3=O)[C@H](O)[C@@H]2O)O[C@H](CO)[C@@H](O)[C@@H]1O [URACIL DIPHOSPHATE GLUCOSAMINE]	–	–	> 40 µM	IC50 [3]: 7 µM
